Shown are actives, neighbours in structure and some others; about 1.5% of the full set was active somewhere.
CCR6 antag = blocks CCL20-driven beta-arrestin recruitment at human CCR6 | P51684 | CHO-K1 CCR6 PathHunter beta-arrestin, luminescence, CCL20-stimulated | AID 493098 | actives 0.49% (n = 340,000) | inhibition, % at 20 µM;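 active = compounds whose inhibition of the agonist-driven luminescence signal at 20 µM reaches about 50%, limit read from the data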;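 also: cells stimulated with CCL20 at 14 nM final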
EBI2 antag = EBI2 (human) antagonism; EBI2 beta-arrestin recruitment, luminescence, 7a,25-OHC stimulated; P32249; actives 0.81% (n = 360,000); inhibition, % at 5 µM; AID 651636; in the data active = inhibition above about 38%;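 also: enzyme fragment complementation signal reports receptor beta-arrestin coupling in cells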
APJ ag = agonists of human APJ apelin receptor. actives 0.11% (n = 330,000). CHO-K1 APJ PathHunter beta-arrestin, luminescence; 0% DMSO wells, 100% apelin. activation, % at 20 µM. AID 2520;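 active = activation more than six SD over the plate average, tested at 20 µM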
Target sequence (P35414 whole entry, looked up): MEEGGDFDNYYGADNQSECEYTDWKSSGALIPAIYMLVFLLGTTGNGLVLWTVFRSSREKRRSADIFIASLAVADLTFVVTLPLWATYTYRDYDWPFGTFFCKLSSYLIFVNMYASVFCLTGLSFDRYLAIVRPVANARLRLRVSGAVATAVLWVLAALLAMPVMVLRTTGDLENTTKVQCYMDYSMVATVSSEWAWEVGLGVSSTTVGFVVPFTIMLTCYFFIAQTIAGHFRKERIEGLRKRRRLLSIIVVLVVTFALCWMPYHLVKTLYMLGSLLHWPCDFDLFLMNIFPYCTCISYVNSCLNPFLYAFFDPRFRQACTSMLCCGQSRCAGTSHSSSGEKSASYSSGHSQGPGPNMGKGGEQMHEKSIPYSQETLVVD
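Assay system: engineered CHO-K1 APJ arrestin reporter cells; Amount: 1000 CHO-K1 reporter cells seeded per well; Dosing: one dose, 20 µM compound, 1% DMSO; Times: compound stimulation 90 min at 25 °C, detection 60 min; Measured by: luminescent beta-gal fragment complementation, chemiluminescent substrate; Read-out: APJ–arrestin association signal; Controls: DMSO vs Apelin-13 10 nM.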
CXCR6 inh = inhibitors of human CXCR6 receptor; O00574; inhibition, % at 20 µM; AID 602244; CHO-K1 PathHunter CXCR6 beta-arrestin, luminescence; actives 0.36% (n = 360,000); in the data active = inhibition above about 34%, passing the limit was not always enough;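 also: antagonist mode with CXCL16 agonist at 10 nM final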
APJ antagonist = blocks the human apelin receptor APJ | actives 0.32% (n = 330,000) | P35414 | CHO-K1 APJ beta-arrestin complementation, luminescence | AID 2521 | inhibition, % at 20 µM;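 active = inhibition above about 40% at 20 µM, limit read from the data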;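 also: cells challenged with 10 nM apelin-13 agonist together with compound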
EBI2 antag conf = EBI2 (human) antagonism, single concentration confirmation. shares compounds with EBI2 antag. EBI2 beta-arrestin luminescence, 7a,25-OHC antagonism. inhibition, % at 5 µM. actives 29% (n = 2,400). AID 651997;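 active = inhibition of at least 50%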
EBI2 agonist = counter-screen for EBI2 antagonists: EBI2 agonist activity; shares compounds with EBI2 antag; EBI2-expressing cells, agonist mode, luminescence, 60 min; 0% vehicle, 100% 7α,25-dihydroxycholesterol control; activation, % at 5 µM; 2,400 tested, under 10 active;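 active = activation of at least 50%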
bGal cs = counter-screen for EBI2 antagonists: E. coli beta-galactosidase inhibition | shares compounds with EBI2 antag | purified beta-galactosidase, luminescent Galacton Star, 15 min | inhibition, % at 5 µM | actives 1% (n = 2,400);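 active = replicate-average signal at least 3 plate SD below neutral wells, shown as high inhibition, flagging enzyme-inhibiting false positives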;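 also: higher means stronger loss of beta-gal luminescence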
A number is an active result.

`Cc1ccc(C(C[N+](=O)[O-])c2c(C)[nH]n(-c3ccccc3)c2=O)cc1` (configuration not stated) gave CCR6 antag inactive, EBI2 antag inactive, APJ ag inactive, CXCR6 inh inactive and APJ antagonist inactive.
`CCc1ccc(/C=C/C(=O)c2ccc(S(=O)(=O)N(C)C)cc2)cc1` gave CCR6 antag inactive, EBI2 antag 85.8, APJ ag inactive, CXCR6 inh inactive, APJ antagonist inactive, EBI2 antag conf 59.9, EBI2 agonist inactive and bGal cs inactive.
Screening Cc1ccc(OCC(=O)N2CCN(S(=O)(=O)c3ccccc3[N+](=O)[O-])CC2)cc1 returned CCR6 antag inactive, EBI2 antag 84, APJ ag inactive, CXCR6 inh inactive, APJ antagonist inactive, EBI2 antag conf 60, EBI2 agonist inactive and bGal cs inactive.
CN1CCN(C(=O)c2ccc(CSc3ccc(Cl)cc3)cc2)CC1 was read as CCR6 antag inactive, EBI2 antag inactive, APJ ag inactive, CXCR6 inh inactive and APJ antagonist inactive.
Screening COC(=O)c1ccc(Oc2ccc(C(F)(F)F)cn2)cc1 returned CCR6 antag inactive, EBI2 antag 43.5, APJ ag inactive, CXCR6 inh inactive, APJ antagonist inactive, EBI2 antag conf inactive, EBI2 agonist inactive and bGal cs inactive.
For COc1ccc(C(N)c2csc(Nc3ccc(S(C)(=O)=O)cc3)n2)cc1 (configuration not stated) the results were EBI2 antag inactive and CXCR6 inh inactive.
Screening COc1ccccc1/C=N/NC(=O)NC12CC3CC(CC(C3)C1)C2 returned CCR6 antag inactive, EBI2 antag 47.4, APJ ag inactive, CXCR6 inh inactive, APJ antagonist inactive, EBI2 antag conf inactive, EBI2 agonist inactive and bGal cs inactive.
O=C(CSCc1c(Cl)cccc1Cl)Nc1ccccc1-c1ccccc1 was read as CCR6 antag inactive, EBI2 antag 41.2, CXCR6 inh inactive, EBI2 antag conf inactive, EBI2 agonist inactive and bGal cs inactive.
For COc1ccc2cc(C(c3nnnn3C3CCCC3)N3CCCCCC3)c3nnnn3c2c1 (configuration not stated) the results were CCR6 antag inactive, EBI2 antag 60.0, APJ ag inactive, CXCR6 inh inactive, APJ antagonist inactive, EBI2 antag conf inactive, EBI2 agonist inactive and bGal cs inactive.
For CCn1cc(C(=O)NN)c(=O)c2cc(F)c(NC3CCCCC3)cc21 the results were CCR6 antag inactive, EBI2 antag 91.2, APJ ag inactive, CXCR6 inh inactive, APJ antagonist inactive, EBI2 antag conf 62.4, EBI2 agonist inactive and bGal cs inactive.
O=C(CSc1ccc(Cl)cc1)N1CCN(c2ccc([N+](=O)[O-])cc2Cl)CC1 was read as CCR6 antag inactive, EBI2 antag 84, APJ ag inactive, CXCR6 inh inactive, APJ antagonist inactive, EBI2 antag conf inactive, EBI2 agonist inactive and bGal cs inactive.
COc1ccc2nccc(/C=C/c3ccnc4ccc(OC)cc34)c2c1 was read as CCR6 antag inactive, EBI2 antag 38, APJ ag inactive, CXCR6 inh inactive, APJ antagonist inactive, EBI2 antag conf inactive, EBI2 agonist inactive and bGal cs inactive.
Screening CC1CCCCN1C(=O)c1ccc(C(=O)Nc2ccc(F)cc2)cc1 (configuration not stated) returned CCR6 antag inactive, EBI2 antag 51.5, APJ ag inactive, CXCR6 inh inactive, APJ antagonist inactive, EBI2 antag conf inactive, EBI2 agonist inactive and bGal cs inactive.
For COc1cc(C(=O)OCC(=O)NC2CC2)ccc1OCCC(C)C the results were CCR6 antag inactive, EBI2 antag inactive, APJ ag inactive, CXCR6 inh inactive and APJ antagonist inactive.
CCCCn1c2ccc(C)cc2c2nnc(SCCN3CCCCC3)nc21 was read as CCR6 antag inactive, EBI2 antag 69.2, APJ ag inactive, CXCR6 inh inactive, APJ antagonist inactive, EBI2 antag conf inactive, EBI2 agonist inactive and bGal cs inactive.
Screening Cc1nnc(SC(C)C(=O)NCC2CCCO2)s1 (configuration not stated) returned CCR6 antag inactive, EBI2 antag inactive, APJ ag inactive, CXCR6 inh inactive and APJ antagonist inactive.
Screening O=C(NNc1ncc(C(F)(F)F)cc1Cl)c1ccc(Cl)c(Cl)c1 returned CCR6 antag inactive, EBI2 antag inactive, APJ ag inactive, CXCR6 inh inactive and APJ antagonist inactive.
`O=C(/C=C/c1ccc(Cl)cc1)Nc1ccc(N2CCCCC2)cc1` gave CCR6 antag inactive, EBI2 antag 44, APJ ag inactive, CXCR6 inh inactive, APJ antagonist inactive, EBI2 antag conf inactive, EBI2 agonist inactive and bGal cs inactive.
Screening CSCCC(NC(=O)c1ccc(Cl)cc1Cl)C(=O)NCc1ccncc1 (configuration not stated) returned CCR6 antag inactive, EBI2 antag inactive, APJ ag inactive, CXCR6 inh inactive and APJ antagonist inactive.
For O=C(COC(=O)/C=C/c1cccs1)NC(c1ccccc1)c1ccccc1 the results were CCR6 antag inactive, EBI2 antag 62, APJ ag inactive, CXCR6 inh inactive, APJ antagonist inactive, EBI2 antag conf inactive, EBI2 agonist inactive and bGal cs inactive.
`O=C(c1ccc(-n2cccn2)cc1)N1CCN(c2ncccc2C(F)(F)F)CC1` gave CCR6 antag inactive, EBI2 antag 86.6, APJ ag inactive, CXCR6 inh inactive, APJ antagonist inactive, EBI2 antag conf 79.6, EBI2 agonist inactive and bGal cs inactive.
For CCN1C(=O)CS/C1=N\S(=O)(=O)c1ccc(Cl)cc1 the results were CCR6 antag inactive, EBI2 antag inactive, APJ ag inactive, CXCR6 inh inactive and APJ antagonist inactive.
For Nc1sc(-c2ccccc2)cc1C(=O)N1CCNCC1 the results were EBI2 antag 46.0, EBI2 antag conf inactive, EBI2 agonist inactive and bGal cs inactive.
For FC(F)(F)Oc1ccccc1C(c1nnnn1C1CCCC1)N1CCN(C/C=C/c2ccccc2)CC1 (configuration not stated) the results were EBI2 antag 64.5, CXCR6 inh inactive, EBI2 antag conf inactive, EBI2 agonist inactive and bGal cs inactive.
